ChEMBL document CHEMBL3352330, “Discovery of azetidine based ene-amides as potent bacterial enoyl ACP reductase (FabI) inhibitors” (Eur J Med Chem, 2014)
In brackets after ≈: the same amount, converted by molar mass.

Assays:
[1] = tested on: Staphylococcus aureus; assay: Antibacterial activity against methicillin-resistant Staphylococcus aureus ATCC 33591 after 16 to 20 hrs by broth microdilution method; assay type: functional
Procedure, shortened: (§1)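 Broth microdilution in MHB, serial two-fold compound dilutions; final inoculum 5 × 10⁵ CFU/mL; broth, compound and organism controls in duplicate; S. aureus ATCC 29213 as quality control strain; incubation 35 °C, 16–20 h, ambient air; growth read by unaided eye with viewing device, end point set against no-antibiotic control wells.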

[2] = tested on: Staphylococcus epidermidis; assay: Antibacterial activity against methicillin-resistant Staphylococcus epidermidis AUCC 704 after 16 to 20 hrs by broth microdilution method; assay type: functional; procedure, shortened: as §1
[3] = target: T1, Enoyl-[acyl-carrier-protein] reductase [NADPH] FabI (Staphylococcus aureus) (UniProt Q6GI75); assay: Inhibition of Staphylococcus aureus FabI-mediated reduction of enoyl-ACP preincubated at 1 uM for 30 mins measured after 2 hrs by spectrophotometry
T1 sequence (whole entry): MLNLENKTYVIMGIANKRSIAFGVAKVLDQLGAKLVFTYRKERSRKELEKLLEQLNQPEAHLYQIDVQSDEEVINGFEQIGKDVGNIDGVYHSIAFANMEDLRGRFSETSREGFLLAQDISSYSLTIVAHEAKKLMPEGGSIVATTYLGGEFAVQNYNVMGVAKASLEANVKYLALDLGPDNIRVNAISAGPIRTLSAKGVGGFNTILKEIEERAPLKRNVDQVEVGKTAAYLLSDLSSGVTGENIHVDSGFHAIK
Procedure, shortened: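 Spectrophotometric FabI assay in 100 mM sodium ADA buffer, pH 6.5. Enzyme (2400 ng/assay) preincubated 30 min with NADH and compound. Reaction started with crotonoyl CoA. After 2 h at room temperature, NADH oxidation read as the fall in absorbance at 340 nm.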

[4] = target: T2, Enoyl-[acyl-carrier-protein] reductase [NADPH] FabI (Staphylococcus aureus, UniProt Q6GI75); assay: Inhibition of Staphylococcus aureus FabI-mediated reduction of enoyl-ACP preincubated for 30 mins measured after 2 hrs by spectrophotometry
T2 sequence (Q6GI75 whole entry): T1 sequence (whole entry)

[5] = tested on: Staphylococcus aureus; assay: Antibacterial activity against methicillin-sensitive Staphylococcus aureus ATCC 29213 after 16 to 20 hrs by broth microdilution method; assay type: functional; procedure, shortened: as §1
[6] = Tmax in Swiss albino CD-1 mouse at 10 mg/kg, po administered as single dose; assay type: ADME, organism-based; parameters: dose 10 mg/kg, route oral; details: in vivo
Procedure, shortened: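 Oral gavage, 10 mg/kg single dose, given as a suspension in 0.25% Tween 80 with 0.225% sodium carboxymethyl cellulose. Blood drawn from the retro-orbital plexus into EDTA at set times (sparse sampling, n = 3 per time point). Plasma stored at −20 °C and assayed by LC-MS/MS. Parameters from non-compartmental analysis.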

[7] = Metabolic stability in mouse liver mirosomes assessed as compound remaining at 1 uM after 60 mins by LC-MS/MS analysis; assay type: ADME, tissue-based; details: liver microsomes, read-out: Stability
Procedure, shortened: (§2)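 Compound tested at 1 µM in mouse liver microsomes (0.3 mg/mL protein) with 1 mM NADPH in KH₂PO₄ buffer, pH 7.4, at 37 °C. Reactions stopped at 0, 15 and 60 min with acetonitrile containing carbamazepine internal standard. Samples centrifuged and the supernatant analysed by LC-MS/MS.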

[8] = Metabolic stability in mouse liver mirosomes assessed as compound remaining at 1 uM after 15 mins by LC-MS/MS analysis; assay type: ADME, tissue-based; details: liver microsomes, read-out: Stability; procedure, shortened: as §2
[9] = tested on: Staphylococcus aureus; assay: Antibacterial activity against methicillin-resistant Staphylococcus aureus ATCC 33591 infected in Swiss albino CD-1 mouse compound administered orally bid at 1 hr and 4 hrs post infection; assay type: functional; details: ATCC 33591, po
[10] = AUC in Swiss albino CD-1 mouse at 10 mg/kg, po administered as single dose; assay type: ADME, organism-based; parameters: dose 10 mg/kg, route oral; details: plasma
Procedure, shortened: (§3)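 Blood drawn from the retro-orbital plexus into EDTA at set times (sparse sampling, n = 3 per time point). Plasma stored at −20 °C and assayed by LC-MS/MS. Parameters from non-compartmental analysis.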

[11] = Half life in Swiss albino CD-1 mouse at 10 mg/kg, po administered as single dose; assay type: ADME, organism-based; parameters: dose 10 mg/kg, route oral; details: in vivo; procedure, shortened: as §3
[12] = Cmax in Swiss albino CD-1 mouse at 10 mg/kg, po administered as single dose; assay type: ADME, organism-based; parameters: dose 10 mg/kg, route oral; details: in vivo; procedure, shortened: as §3

SMILES | MIC [1] [µg/mL] | MIC [2] [µg/mL] | inhibition [3] [%] | IC50 [4] [nM] | MIC [5] [µg/mL] | Tmax [6] [h] | remaining at 1 h, 1 µM [7] [%] | remaining at 0.25 h, 1 µM [8] [%] | ED50 [9] [mg/kg] | AUC [10] [ng·h/mL] | half-life [11] [h] | Cmax [12] [ng/mL]
O=C1CCc2cc(/C=C/C(=O)N3CC(COc4ccccc4F)C3)cnc2N1 | 1 (≈ 2.62 µM) | 2 (≈ 5.24 µM) | 99 | 378 | 1 (≈ 2.62 µM) |  |  |  |  |  |  | 
Cc1cc(C2CN(C(=O)/C=C/c3cnc4c(c3)CCC(=O)N4)C2)nc2ccccc12 | > 32 | > 32 | 84 | 242 | 32 (≈ 80.3 µM) |  |  |  |  |  |  | 
Cc1c(C2CN(C(=O)/C=C/c3cnc4c(c3)CCC(=O)N4)C2)oc2ccc(Cl)cc12 | 0.25 (≈ 0.593 µM) | 0.5 (≈ 1.19 µM) | 82 | 204 | 0.25 (≈ 0.593 µM) | 1 |  |  |  |  |  | 
O=C1CCc2cc(/C=C/C(=O)N3CC(COc4ccc5ccccc5c4)C3)cnc2N1 | 4 (≈ 9.67 µM) | > 32 | 68 | 1410 | 4 (≈ 9.67 µM) |  |  |  |  |  |  | 
Cc1ccc(OCC2CN(C(=O)/C=C/c3cnc4c(c3)CCC(=O)N4)C2)cc1 | 1 (≈ 2.65 µM) | 2 (≈ 5.3 µM) | 67 | 921 | 1 (≈ 2.65 µM) |  |  |  |  |  |  | 
Cc1c(C2CN(C(=O)/C=C/c3cnc4c(c3)CCC(=O)N4)C2)sc2ccccc12 | 0.25 (≈ 0.62 µM) | 2 (≈ 4.96 µM) | 89 | 709 | 0.125 (≈ 0.31 µM) | 4 |  |  |  |  |  | 
O=C1CCc2cc(/C=C/C(=O)N3CC(Oc4nc5ccccc5s4)C3)cnc2N1 | > 32 | > 32 | 16 |  | > 32 |  |  |  |  |  |  | 
O=C1CCc2cc(/C=C/C(=O)N3CC(COc4ccc(F)cc4)C3)cnc2N1 | 0.5 (≈ 1.31 µM) | 1 (≈ 2.62 µM) | 92 | 316 | 0.25 (≈ 0.655 µM) | 2 |  |  |  |  |  | 
CC(=O)Nc1ccc(/C=C/C(=O)N2CC(c3oc4ccccc4c3C)C2)cn1 | 1 (≈ 2.66 µM) | 8 (≈ 21.3 µM) | 97 | 161 | 1 (≈ 2.66 µM) |  |  |  |  |  |  | 
Cc1c(C2CN(C(=O)/C=C/c3cnc4c(c3)CN(C)CC(=O)N4)C2)oc2ccccc12 | 0.25 (≈ 0.6 µM) | 0.5 (≈ 1.2 µM) | 99 | 112 | 0.25 (≈ 0.6 µM) |  | 6.6 | 25.6 |  |  |  | 
Cc1c(C2CN(C(=O)/C=C/c3cnc4c(c3)CCC(=O)N4)C2)oc2ccccc12 | 0.06 (≈ 0.155 µM) | 0.5 (≈ 1.29 µM) | 96 | 141 | 0.06 (≈ 0.155 µM) | 2 |  |  | 0.9 |  |  | 
Cc1cccc(OCC2CN(C(=O)/C=C/c3cnc4c(c3)CCC(=O)N4)C2)c1 | 2 (≈ 5.3 µM) | 2 (≈ 5.3 µM) | 47 |  | 2 (≈ 5.3 µM) |  |  |  |  |  |  | 
O=C1CCc2cc(/C=C/C(=O)N3CCC3)cnc2N1 | > 32 | > 32 | 15 |  | > 32 |  |  |  |  |  |  | 
O=C1CCc2cc(/C=C/C(=O)N3CC(COc4cccc(F)c4)C3)cnc2N1 | 2 (≈ 5.24 µM) | 2 (≈ 5.24 µM) | 89 | 438 | 1 (≈ 2.62 µM) |  |  |  |  |  |  | 
O=C1CCc2cc(/C=C/C(=O)N3CC(c4ccccc4)C3)cnc2N1 | 2 (≈ 6 µM) | 2 (≈ 6 µM) | 80 | 488 | 1 (≈ 3 µM) |  |  |  |  |  |  | 
Cc1ccccc1OCC1CN(C(=O)/C=C/c2cnc3c(c2)CCC(=O)N3)C1 | 0.5 (≈ 1.32 µM) | 1 (≈ 2.65 µM) | 80 | 177 | 0.25 (≈ 0.662 µM) | 2 |  |  |  |  |  | 
O=C1CCc2cc(/C=C/C(=O)N3CC(c4nc5ccccc5s4)C3)cnc2N1 | 0.25 (≈ 0.64 µM) | 1 (≈ 2.56 µM) | 83 | 373 | 0.25 (≈ 0.64 µM) | 2 |  |  |  |  |  | 
CC(=O)NC[C@H]1CN(c2ccc(N3CCOCC3)c(F)c2)C(=O)O1 [LINEZOLID] |  |  |  |  |  |  |  |  | 2.8 |  |  | 
COc1ccc2oc(C3CN(C(=O)/C=C/c4cnc5c(c4)CCC(=O)N5)C3)c(C)c2c1 | 1 (≈ 2.4 µM) | 2 (≈ 4.79 µM) |  |  | 0.5 (≈ 1.2 µM) |  |  |  |  |  |  | 
O=C1CCc2cc(/C=C/C(=O)N3CC(OCc4ccccc4)C3)cnc2N1 | 2 (≈ 5.5 µM) | 2 (≈ 5.5 µM) | 69 | 376 | 1 (≈ 2.75 µM) |  |  |  |  |  |  | 
Cc1c(C2CN(C(=O)/C=C/c3cnc4c(c3)CNCC(=O)N4)C2)oc2ccccc12 | 0.25 (≈ 0.621 µM) | 1 (≈ 2.48 µM) | 83 | 384 | 0.25 (≈ 0.621 µM) | 0.5 | 76.4 | 96.2 |  | 9000 | 8.5 | 2250
O=C1CCc2cc(/C=C/C(=O)N3CC(c4ccccn4)C3)cnc2N1 | 8 (≈ 23.9 µM) | 16 (≈ 47.8 µM) | 87 | 242 | 4 (≈ 12 µM) |  |  |  |  |  |  | 
Cc1c(C2CN(C(=O)/C=C/c3cnc4c(c3)CN(CCN3CCOCC3)C(=O)N4)C2)oc2ccccc12 | 1 (≈ 1.99 µM) | 2 (≈ 3.99 µM) | 105 | 58 | 1 (≈ 1.99 µM) |  |  |  |  |  |  | 
Cc1c(C2CN(C(=O)/C=C/c3ccc(NC(=O)Cn4ccnn4)nc3)C2)oc2ccccc12 | > 32 | > 32 | 66 | 843 | > 32 |  |  |  |  |  |  | 
O=C1CCc2cc(/C=C/C(=O)N3CC(Oc4ccccc4)C3)cnc2N1 | 4 (≈ 11.4 µM) | 16 (≈ 45.8 µM) | 35 |  | 4 (≈ 11.4 µM) |  |  |  |  |  |  | 
Cc1c(C2CN(C(=O)/C=C/c3cnc4c(c3)NCCC(=O)N4)C2)oc2ccccc12 | 0.5 (≈ 1.24 µM) | 1 (≈ 2.48 µM) | 92 | 316 | 0.25 (≈ 0.621 µM) |  |  |  |  |  |  | 
O=C1CCc2cc(/C=C/C(=O)N3CC(COc4ccccc4)C3)cnc2N1 | 0.25 (≈ 0.688 µM) | 1 (≈ 2.75 µM) | 81 | 265 | 0.25 (≈ 0.688 µM) |  |  |  |  |  |  | 
O=C1CCc2cc(/C=C/C(=O)N3CC(Cc4nc5ccccc5s4)C3)cnc2N1 | 4 (≈ 9.89 µM) | 2 (≈ 4.94 µM) | 41 |  | 2 (≈ 4.94 µM) |  |  |  |  |  |  | 
Cc1c(C2CN(C(=O)/C=C/c3cnc4c(c3)CN(CCN3CCOCC3)CC(=O)N4)C2)oc2ccccc12 | 1 (≈ 1.94 µM) | 2 (≈ 3.88 µM) | 100 | 289 | 1 (≈ 1.94 µM) |  |  |  |  |  |  | 
Cc1c(CN(C)C(=O)/C=C/c2cnc3c(c2)CCC(=O)N3)oc2ccccc12 [AFN-1252] | 0.008 (≈ 0.0213 µM) | 0.008 (≈ 0.0213 µM) | 100 | 29 | 0.008 (≈ 0.0213 µM) | 1 | 17.5 | 55.4 |  | 2200 | 1.84 | 440
